assay: Toxicity liver stage against HepG2, at 10uM; format: cell-based; set-up: test concentration 10 uM, cell line HepG2-A16-CD81EGFP; settings: human, HepG2-A16-CD81EGFP cells; read-out: INHIBITION
Method in brief: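 Uninfected HepG2-A16-CD81EGFP cells, 3 × 10^3 per well, 1536-well, plated on prespotted compound at 10 μM final, parasite-free screening media added to match infected plates; puromycin 10 μM positive, DMSO 0.5% negative; run in parallel with 48 h PbLuc assay at 37 °C, 5% CO2; viability by CellTiter-Glo luminescence, normalized to controls.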

Point of comparison: CC(C)c1ccc(OCCNC(=O)CN2CCN(C)CC2C)cc1 (configuration not stated), cytotoxicity at 10 µM -13.2%. Against it:
- CC(O)CN1CCC(CN(C)Cc2cccc(C(=O)N(C)C)c2)CC1 (configuration not stated) — higher, -5.74%
- CCC(O)Cn1nc(CCSC)nc1-c1ccc2[nH]ccc2c1 (configuration not stated) — higher, 4.96%
- N#Cc1ccccc1OCCN1CCCC1Cn1cncn1 (configuration not stated) — higher, -10.7%
- CS(=O)(=O)N1CCC(c2cnc(-c3cn[nH]c3)cn2)CC1 — higher, 3.64%
- CCC(C(=O)NC1CCCCC1)n1ccc2ncccc2c1=O (configuration not stated) — higher, 2.17%
- CCS(=O)(=O)N1CCN(C(=O)NC(C)C)CC2(CC(=O)N(C)C2)C1 (configuration not stated) — higher, 6.62%
- COc1c(C(=O)NCc2cccnc2)nnn1Cc1ccc(C)cc1 — higher, 11.8%
- c1csc(CN2CCC3(CC2)CCN(CC2CCOCC2)C3)n1 — higher, 3.83%
- O=S(=O)(c1ccc(F)cc1)N1CCCn2cnc(CN3CCCC3)c2C1 — higher, 7.78%
- CC(C)CCN1C[C@@H]2C[C@H](C(=O)NCc3ccccc3)[C@H](C1)O2 — higher, -2%
- O=C(CCc1cccnc1)Nc1ccc(OCC2CCOCC2)cc1 — higher, -6.01%
- FC(F)(F)C1CCCn2c(CNCc3ccsc3)nnc21 (configuration not stated) — higher, 16.5%
- O=C(CN1CCOCC1)N(c1ccccc1)c1ccccc1 — higher, -11.8%
- CC(NCCCn1cccn1)c1ccc(N2CCCS2(=O)=O)cc1 (configuration not stated) — higher, -0.828%
- Cc1ccc2cccc(C(=O)NCC3CCN(C(C)C)C3)c2n1 (configuration not stated) — higher, -9.97%
- O=C(NCC1(CO)CC1)c1nnn(-c2ccc(F)cc2)c1C1CC1 — higher, -1.06%
- COc1ccc(CC(=O)N2CCN(C)c3ncccc3C2)cc1 — higher, -5.79%
- CCC(=O)Nc1ccc2c(c1)C1(CCOCC1)CN2CCF — lower, -87.4%
- Cc1cc(N(C)Cc2ccsc2)n2nc(C)c(C)c2n1 — higher, 1.7%
- O=C(COCC1CC1)N1CCCC1c1nc(-c2ccccc2F)c[nH]1 (configuration not stated) — higher, -0.025%
- CC(C)=CCCC(C)CN1CCC(n2cc(C(=O)NCCO)nn2)CC1 (configuration not stated) — higher, 0.232%
- COc1ccccc1C(C)(C)NCc1ccc(C)o1 — higher, -0.121%
- CC(C)c1ccccc1OCCNC(=O)N1CCC(CC(N)=O)CC1 — higher, 3.2%
- Cn1cc(CN2CCc3nc4ccccc4c(=O)n3CC2)cn1 — higher, -1.57%
- CCc1csc(CNCC(=O)Nc2ccc(Cl)c(C)c2)n1 — higher, 5.33%
- Clc1ccc(CN2CCCC(Cn3cncn3)C2)c2ncccc12 (configuration not stated) — lower, -13.7%
- CCc1cnc(CN(C)C2CCN(CCn3cc(C#N)cn3)C2)o1 (configuration not stated) — higher, -8.99%
- CN(C)C(=O)N1CCCC2(CCN(Cc3ccncc3)C2)C1 (configuration not stated) — higher, 7.61%
- CN1C(=O)C2(CCN(S(=O)(=O)C3CC3)CC2)c2ccccc21 — higher, -5.27%
- O=C([C@@H]1COC[C@H]2CN(C3CCOCC3)C[C@H]21)N1CCCCO1 — higher, -6.28%
- O=c1[nH]nc(SCC2CCCCO2)n1C1CC1 (configuration not stated) — higher, 2.14%
- CN(Cc1nc(-c2ccccc2)no1)C(=O)CNS(C)(=O)=O — higher, 0.0773%
- O=C1CSC(c2ccc(Cl)cc2Cl)c2c(n(C3CCOCC3)[nH]c2=O)N1 (configuration not stated) — higher, -7.92%
- CC(C)(C)n1ncc2c1CCCC2NCc1ccc2ncccc2c1 (configuration not stated) — higher, 7.74%
- COc1ccc(N2CCN(C(=O)COc3c(C)occc3=O)CC2)cc1 — higher, -2.67%
- Cc1ccc(CN2CCn3cc(CNC(=O)c4cnn(C)c4)nc3C2)s1 — higher, 1.13%
- COc1ccccc1OCC(=O)n1ncc(C#N)c1N — lower, -20%
- Cc1nc(CNC(=O)C(C)Oc2ccccc2F)no1 (configuration not stated) — higher, 5.43%
- COc1ccc(NC(=O)N2CCCC(CO)C2)c(C)c1 (configuration not stated) — higher, -8.33%
- Cc1ccccc1CC(=O)NCCNc1nccc(C(F)(F)F)n1 — higher, 7.64%
- COCc1ncn2c1CN(C(=O)c1cnc3ccccc3c1)CC2 — higher, -2.39%
- O=C([C@H]1CCCO1)N1CCC2(CCCN(CCOc3ccccc3)C2)C1 (some centres not stated) — higher, -3.25%
- O=C1CCC(=O)c2oc3ccc(Br)cc3c2N1 — higher, 2.44%
- O=C(Cc1ccc(F)cc1)N1CCCC(c2n[nH]c3nccnc23)C1 (configuration not stated) — higher, 4.59%
- O=C(O)COc1ccc(Cl)cc1CN1CCC2(CCOCC2)CC1 — higher, -6.55%
- COC1CCN(C(=O)Cc2csc(-c3ccc(F)cc3)n2)CC1 — higher, -6.16%
- CCn1nc(C)c(NC(=O)CN2CC[C@H](CO)[C@@H](O)C2)c1C — higher, 0.887%
- CC(Cn1cccn1)NCc1nc(-c2ccccc2Cl)no1 (configuration not stated) — higher, -3.56%
- COCc1nccc(C2CCCN(Cc3cccc(F)c3)C2)n1 (configuration not stated) — higher, 0.769%
- O[C@@H]1CC(CNCC2CC2)(COc2cccnc2)C[C@@H]1O (some centres not stated) — higher, -2.64%
- CCC(CC)NC(=O)c1ccc2nnc(C3CCN(C(C)=O)C3)n2c1 (configuration not stated) — higher, -2.19%
- Cc1ncsc1CN1C[C@@H](OCC(=O)N(C)C)[C@H]2OCCC[C@H]21 — lower, -139%
- COc1cc(C(=O)N2CCO[C@H]3[C@H](OCC4CC4)CC[C@@H]32)ccc1F — higher, 9.32%
- Cc1noc(CNC2CCCN(Cc3noc(C4CC4)n3)C2)n1 (configuration not stated) — higher, -1.7%
- Cn1cc(CN2CCC3(CC2)CN(c2cccnc2)C(=O)CO3)cn1 — lower, -103%
- CC(C)CCn1nc(CNc2ccc(Br)cc2)nc1O — higher, 9.84%
- COc1cccc(CN2CCCC2c2cccc(F)c2)c1OC (configuration not stated) — higher, 6.01%
- CC(COc1ccccc1F)NC(=O)N[C@@H]1C=C[C@H](CO)C1 (some centres not stated) — higher, 3.53%
- O=C(c1sccc1C1CC1)N1CCCN(Cc2cscn2)CC1 — lower, -14.7%
- O=S(=O)(Nc1cnc(N2CCOCC2)nc1)c1cccc(F)c1 — lower, -19.2%
- COC(=O)COc1ccc(-c2noc(C3CCCO3)n2)cc1 (configuration not stated) — higher, 1.07%
- COc1ccc(CC(=O)N2CCCC2Cn2cc(C)cn2)c(OC)c1 (configuration not stated) — lower, -18%
- Cc1ccc(NC(=O)CCc2cnn(C)c2)cc1F — higher, -1.69%
- Cc1cccc(-c2nc(C)nn2CC(=O)NC2CCCC2)c1 — higher, -12.5%
- CC(=O)Nc1ccc(C(=O)Nc2cnc3n2CCCC3)c(C)c1 — higher, -1.14%
- Cn1c(NC(=O)CNC(=O)C2CC2)nc2cc(Cl)ccc21 — higher, 3.66%
- Cc1ccc(N2CC3(COCCN(Cc4ccccn4)C3)OCC2=O)s1 (configuration not stated) — higher, -3.49%
- NC(=O)c1cnn2c1NCC(CNCCCc1ccccc1)C2 (configuration not stated) — higher, -9.24%
- CC1N(C)C(=O)COC12CCN(C(=O)Cc1ccsc1)CC2 (configuration not stated) — higher, 2.81%
- Cc1nnc2n1CCN(Cc1nc3c(F)cccc3[nH]1)C2 — higher, -2.3%
- CCOC(=O)Cn1c(=O)nc(N)c2c(-c3ccc(OC)cc3)csc21 — lower, -33.2%
- CC(C)(C#N)c1ccccc1CN1CCC(N2CCCC2=O)CC1 — higher, 2.35%
- O=C1CC(NS(=O)(=O)N2CCOCC2)CN1CCc1ccccc1 (configuration not stated) — higher, 14.4%
- CC(C)C(C)NC(=O)Nc1cccc2c1CCN(S(C)(=O)=O)C2 (configuration not stated) — higher, -11.3%
- Cc1nc(N2C[C@H]3CNC[C@H]3C2)c2sccc2n1 — higher, 9.26%
- Cc1cnc(N2CC[C@@H]3O[C@@H](COCc4ccccn4)CC[C@@H]32)nc1 — lower, -88.3%
- COc1ccccc1Oc1ncccc1CNC(=O)C(O)C(F)(F)F (configuration not stated) — higher, -3.37%
- CS(=O)(=O)c1ccc(C(=O)N2CCCC(n3ccnc3)C2)cc1 (configuration not stated) — lower, -19.4%
- CS(=O)(=O)CCN1CC(c2ccccc2)(c2ccccc2)CCC1=O — higher, 0.623%
- COc1ccnc(N2CCN(C(=O)c3cscn3)CC2)n1 — higher, 0.883%
- Cc1nsc(N2CCN(C(=O)Nc3ccc4[nH]ccc4c3)CC2)n1 — higher, 4.52%

From ChEMBL document CHEMBL4513216, “Probing the Open Global Health Chemical Diversity Library for Multistage-Active Starting Points for Next-Generation Antimalarials” (ACS Infect Dis, 2020)
